IC50 data for 24 molecules are collected here from ChEMBL document CHEMBL1158565, “Antagonism of 4-substituted 1,4-dihydropyridine-3,5-dicarboxylates toward voltage-dependent L-type Ca2+ channels Ca V 1.3 and Ca V 1.2” (Bioorg Med Chem, 2010).

Experiment [1] concerns the target Voltage-dependent L-type calcium channel subunit alpha-1D (Rattus norvegicus, UniProt P27732). In words: Antagonist activity at rat Cav1.3 expressed in HEK293 cells assessed as inhibition of voltage pulse-induced calcium current by FLIPR calcium 4 assay. It is filed as functional, cell-based. The essentials:
(§1)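 HEK293 lines stably expressing Cavβ3 and Cavα2δ-1 plus Cav1.2 α1C (rabbit) or Cav1.3 α1D (rat) were selected with zeocin/hygromycin. Calcium signals were read by FLIPR with Calcium 4 dye. IC50 came from 11-point dose-response curves. Signal percentage error (SD/mean) was 6.4% for Cav1.2 and 4.1% for Cav1.3 cells.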

Experiment [2] has as its target Voltage-dependent L-type calcium channel subunit alpha-1C (Oryctolagus cuniculus, UniProt P15381). Description: Antagonist activity at rabbit Cav1.2 expressed in HEK293 cells assessed as inhibition of voltage pulse-induced calcium current by FLIPR calcium 4 assay. The format is functional, cell-based. The essentials:
as §1

Chain of Voltage-dependent L-type calcium channel subunit alpha-1C (P15381 whole entry): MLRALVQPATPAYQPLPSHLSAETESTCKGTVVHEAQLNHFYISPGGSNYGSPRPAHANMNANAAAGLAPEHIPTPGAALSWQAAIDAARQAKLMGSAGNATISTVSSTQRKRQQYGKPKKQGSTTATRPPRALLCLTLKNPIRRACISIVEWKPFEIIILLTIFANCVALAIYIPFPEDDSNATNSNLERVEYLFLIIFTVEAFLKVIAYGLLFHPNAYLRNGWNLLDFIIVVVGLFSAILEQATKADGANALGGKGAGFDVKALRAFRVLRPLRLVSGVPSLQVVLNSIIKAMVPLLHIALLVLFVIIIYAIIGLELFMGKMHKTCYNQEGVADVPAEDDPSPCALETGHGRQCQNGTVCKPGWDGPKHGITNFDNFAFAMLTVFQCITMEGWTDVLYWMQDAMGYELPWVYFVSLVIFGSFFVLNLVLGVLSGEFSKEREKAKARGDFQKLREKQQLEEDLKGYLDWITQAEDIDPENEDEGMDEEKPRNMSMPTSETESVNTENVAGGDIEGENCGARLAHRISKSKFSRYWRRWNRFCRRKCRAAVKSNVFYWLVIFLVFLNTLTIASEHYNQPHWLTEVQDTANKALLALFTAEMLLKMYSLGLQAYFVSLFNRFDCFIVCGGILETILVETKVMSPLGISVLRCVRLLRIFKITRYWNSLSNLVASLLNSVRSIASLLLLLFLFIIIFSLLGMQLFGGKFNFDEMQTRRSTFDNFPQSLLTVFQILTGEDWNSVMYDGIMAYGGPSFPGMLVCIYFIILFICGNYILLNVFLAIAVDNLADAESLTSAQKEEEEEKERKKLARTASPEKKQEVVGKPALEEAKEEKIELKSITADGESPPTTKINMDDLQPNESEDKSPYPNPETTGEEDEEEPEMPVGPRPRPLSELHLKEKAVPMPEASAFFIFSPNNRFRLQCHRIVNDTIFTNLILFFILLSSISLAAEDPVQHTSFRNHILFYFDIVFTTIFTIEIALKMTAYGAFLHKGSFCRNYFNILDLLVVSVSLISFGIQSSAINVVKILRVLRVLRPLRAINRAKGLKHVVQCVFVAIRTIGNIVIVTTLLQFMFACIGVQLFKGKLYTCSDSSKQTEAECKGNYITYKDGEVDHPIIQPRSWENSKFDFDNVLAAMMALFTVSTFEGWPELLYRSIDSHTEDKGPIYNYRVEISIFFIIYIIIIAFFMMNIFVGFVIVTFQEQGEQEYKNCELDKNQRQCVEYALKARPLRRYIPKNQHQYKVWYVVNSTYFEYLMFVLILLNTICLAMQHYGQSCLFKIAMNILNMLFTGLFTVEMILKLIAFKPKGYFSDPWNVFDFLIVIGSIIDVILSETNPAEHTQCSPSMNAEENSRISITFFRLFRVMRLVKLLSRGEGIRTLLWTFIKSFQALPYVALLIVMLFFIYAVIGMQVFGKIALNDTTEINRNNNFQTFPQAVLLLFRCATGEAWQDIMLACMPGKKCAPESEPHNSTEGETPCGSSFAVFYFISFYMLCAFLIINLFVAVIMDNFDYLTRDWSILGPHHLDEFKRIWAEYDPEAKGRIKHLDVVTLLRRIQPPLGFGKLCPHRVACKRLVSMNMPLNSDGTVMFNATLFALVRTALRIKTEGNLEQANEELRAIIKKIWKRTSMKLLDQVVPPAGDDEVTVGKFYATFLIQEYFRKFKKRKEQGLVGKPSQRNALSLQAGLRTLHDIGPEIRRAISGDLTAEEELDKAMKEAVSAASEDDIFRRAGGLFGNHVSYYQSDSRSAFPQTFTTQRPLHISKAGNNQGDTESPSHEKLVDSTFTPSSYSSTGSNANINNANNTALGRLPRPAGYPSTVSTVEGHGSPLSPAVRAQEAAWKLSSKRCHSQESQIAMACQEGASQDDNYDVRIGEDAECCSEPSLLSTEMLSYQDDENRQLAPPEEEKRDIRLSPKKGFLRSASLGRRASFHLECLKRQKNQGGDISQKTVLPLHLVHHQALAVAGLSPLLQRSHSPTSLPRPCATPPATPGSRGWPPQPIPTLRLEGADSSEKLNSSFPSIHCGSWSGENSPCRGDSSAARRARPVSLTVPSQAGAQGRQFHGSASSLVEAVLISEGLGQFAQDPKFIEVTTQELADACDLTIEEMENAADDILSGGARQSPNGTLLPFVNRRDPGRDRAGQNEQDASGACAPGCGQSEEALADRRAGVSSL
Chain of Voltage-dependent L-type calcium channel subunit alpha-1D (P27732 whole entry): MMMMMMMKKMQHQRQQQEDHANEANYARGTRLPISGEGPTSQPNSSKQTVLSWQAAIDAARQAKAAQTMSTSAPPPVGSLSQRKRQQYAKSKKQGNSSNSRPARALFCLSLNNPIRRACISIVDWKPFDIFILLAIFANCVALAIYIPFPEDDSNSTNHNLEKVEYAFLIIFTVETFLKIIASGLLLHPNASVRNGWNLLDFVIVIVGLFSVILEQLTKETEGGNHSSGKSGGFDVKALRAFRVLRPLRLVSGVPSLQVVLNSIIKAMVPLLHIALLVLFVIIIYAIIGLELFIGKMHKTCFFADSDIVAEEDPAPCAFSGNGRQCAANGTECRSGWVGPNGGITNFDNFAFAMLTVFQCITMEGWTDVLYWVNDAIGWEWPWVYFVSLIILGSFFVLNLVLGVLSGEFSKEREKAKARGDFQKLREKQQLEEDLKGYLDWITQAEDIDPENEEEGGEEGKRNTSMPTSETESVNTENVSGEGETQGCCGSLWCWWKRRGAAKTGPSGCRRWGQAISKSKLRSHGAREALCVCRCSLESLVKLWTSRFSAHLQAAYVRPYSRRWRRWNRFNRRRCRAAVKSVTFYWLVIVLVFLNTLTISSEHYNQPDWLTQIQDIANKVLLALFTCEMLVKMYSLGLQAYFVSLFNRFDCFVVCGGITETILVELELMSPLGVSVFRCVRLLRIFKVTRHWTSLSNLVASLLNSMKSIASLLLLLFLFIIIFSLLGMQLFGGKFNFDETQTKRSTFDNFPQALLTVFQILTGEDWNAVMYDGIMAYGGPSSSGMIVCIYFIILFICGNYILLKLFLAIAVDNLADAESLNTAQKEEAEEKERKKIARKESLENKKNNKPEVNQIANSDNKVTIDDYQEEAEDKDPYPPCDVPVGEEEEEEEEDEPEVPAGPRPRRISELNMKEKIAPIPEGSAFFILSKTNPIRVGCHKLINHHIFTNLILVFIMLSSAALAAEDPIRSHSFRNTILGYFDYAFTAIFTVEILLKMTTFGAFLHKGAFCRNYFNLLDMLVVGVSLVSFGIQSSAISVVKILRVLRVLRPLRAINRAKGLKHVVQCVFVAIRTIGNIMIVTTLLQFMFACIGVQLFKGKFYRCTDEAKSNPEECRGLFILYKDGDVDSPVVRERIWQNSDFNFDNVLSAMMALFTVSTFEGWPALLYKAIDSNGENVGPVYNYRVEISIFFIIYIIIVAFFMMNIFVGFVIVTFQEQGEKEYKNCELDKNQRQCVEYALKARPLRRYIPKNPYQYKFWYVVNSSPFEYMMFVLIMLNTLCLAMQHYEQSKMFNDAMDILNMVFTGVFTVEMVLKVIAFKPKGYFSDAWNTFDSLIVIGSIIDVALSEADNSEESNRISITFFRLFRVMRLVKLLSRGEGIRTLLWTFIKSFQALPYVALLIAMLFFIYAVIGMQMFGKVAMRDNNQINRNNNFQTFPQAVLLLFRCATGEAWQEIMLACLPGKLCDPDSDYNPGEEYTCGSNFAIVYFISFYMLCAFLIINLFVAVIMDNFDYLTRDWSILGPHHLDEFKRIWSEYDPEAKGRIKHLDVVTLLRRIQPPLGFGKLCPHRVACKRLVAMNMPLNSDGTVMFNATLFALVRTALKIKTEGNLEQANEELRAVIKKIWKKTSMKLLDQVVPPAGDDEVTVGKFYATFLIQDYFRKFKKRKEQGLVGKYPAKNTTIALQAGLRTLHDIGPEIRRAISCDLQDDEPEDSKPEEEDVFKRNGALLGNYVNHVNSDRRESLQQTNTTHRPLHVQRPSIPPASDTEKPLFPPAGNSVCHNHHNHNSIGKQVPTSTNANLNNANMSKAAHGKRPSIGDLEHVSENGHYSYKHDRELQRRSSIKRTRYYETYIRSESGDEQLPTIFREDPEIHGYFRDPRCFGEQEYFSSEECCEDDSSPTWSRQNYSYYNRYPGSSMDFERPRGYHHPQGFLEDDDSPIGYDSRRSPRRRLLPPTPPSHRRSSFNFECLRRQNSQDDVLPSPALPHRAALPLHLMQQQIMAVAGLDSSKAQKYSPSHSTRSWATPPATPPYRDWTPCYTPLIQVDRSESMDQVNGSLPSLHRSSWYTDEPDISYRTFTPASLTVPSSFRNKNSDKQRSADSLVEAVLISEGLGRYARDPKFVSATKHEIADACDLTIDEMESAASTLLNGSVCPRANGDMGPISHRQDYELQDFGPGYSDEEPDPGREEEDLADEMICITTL

For the molecule `CCOC(=O)C1=C(C)NC(C)=C(C(=O)OC=O)C1c1cccc([N+](=O)[O-])c1` (stereo not drawn), the figures for the half-maximal inhibitory concentration (IC50) in experiment [1] and in experiment [2] were 13900 nM and 33300 nM, respectively.
Take `CCOC(=O)C1=C(C)NC(/C=C/C#N)=C(C(=O)OCC)C1c1cccc([N+](=O)[O-])c1` (stereo not drawn): the IC50 worked out at 45 nM in experiment [1] and 22 nM in experiment [2].
On to `COC(=O)C1=C(C)NC(C)=C(C(=O)OCc2cccc(F)c2)C1c1cccc([N+](=O)[O-])c1` (stereo not drawn), for which the 50% inhibitory concentration (IC50) amounted to 28 nM in experiment [1] and 22 nM in experiment [2].
For the molecule `CCOC(=O)C1=C(C)NC(C)=C(C(=O)OCC)C1c1ccc(F)cc1F`, the IC50 is 58 nM in experiment [1] and 20 nM in experiment [2].
The matching figures for `COC(=O)C1=C(C)NC(C)=C(C(=O)OCCC#N)[C@H]1c1cccc([N+](=O)[O-])c1`: 589 nM and 143 nM.
As for `COC(=O)C1=C(C)NC(C)=C(C(=O)OC2C=CCCC2)C1c1cccc([N+](=O)[O-])c1` (stereo not drawn), the IC50 in experiment [1] and in experiment [2] was 10 nM each time.
Take `CCCCCOC(=O)C1=C(C)NC(C)=C(C(=O)OCC)C1c1cccc([N+](=O)[O-])c1` (stereo not drawn): the IC50 in experiment [1] stood at 130 nM; in experiment [2] it was 49 nM.
On the same counts, the results for `C=C(C)C(=O)OCCOC(=O)C1=C(C)NC(C)=C(C(=O)OCC)C1c1cccc([N+](=O)[O-])c1` (stereo not drawn) are 10 nM and 10 nM.
The matching figures for `COC(=O)C1=C(C)NC(C)=C(C(=O)OCc2ccc(F)c(F)c2)C1c1cccc([N+](=O)[O-])c1` (stereo not drawn): 20 nM and 7 nM.
On the same counts, the results for `CCOC(=O)C1=C(C)NC(CO)=C(C(=O)OCC)C1c1cccc([N+](=O)[O-])c1` (stereo not drawn) are 45 nM and 49 nM.
In the case of `COC(=O)C1=C(C)NC(C)=C(C(=O)OCc2ccc(-c3ccccc3)cc2)C1c1cccc([N+](=O)[O-])c1` (stereo not drawn), the values for the IC50 in experiment [1] and in experiment [2] were 74 nM and 69 nM, respectively.
On the same counts, the results for `CCOC(=O)C1=C(C)NC(C)=C(C(=O)OCc2ccc([N+](=O)[O-])cc2)C1c1cccc([N+](=O)[O-])c1` (stereo not drawn) are 140 nM and 130 nM.
The matching figures for `CCCC1=C(C(=O)OCC)C(c2cccc([N+](=O)[O-])c2)C(C(=O)OCC)=C(C)N1` (stereo not drawn): 105 nM and 18 nM.
Regarding `CCOC(=O)C1=C(C)OC(C)=C(C(=O)OCC)C1c1cccc([N+](=O)[O-])c1`, the IC50 in experiment [1] is 1920 nM; in experiment [2], over 4000 nM.
The matching figures for `CCCCC1=C(C(=O)OCC)C(c2cccc([N+](=O)[O-])c2)C(C(=O)OCC)=C(C)N1` (stereo not drawn): 20 nM and 20 nM.
The matching figures for `CC1=C(C#N)C(c2cccc(F)c2F)C(C#N)=C(C)N1`: 1150 nM and 1610 nM.
The matching figures for `COC(=O)C1=C(C)NC(C)=C(C(=O)OCc2ccc(OC)cc2)C1c1cccc([N+](=O)[O-])c1` (stereo not drawn): 79 nM and 51 nM.
On to `CCOC(=O)C1=C(C)NC(C)=C(C(C)=O)C1c1ccc2ccccc2c1` (stereo not drawn), for which the IC50 in experiment [1] was 2320 nM; in experiment [2] it was 2220 nM.
Regarding `COC(=O)C1=C(C)NC(C)=C(C(=O)OCc2ccco2)C1c1cccc([N+](=O)[O-])c1` (stereo not drawn), the 50% inhibitory concentration (IC50) in experiment [1] was 15 nM; in experiment [2], 20 nM.
On the same counts, the results for `COC(=O)C1=C(C)NC(C)=C(C(=O)OCc2cc([N+](=O)[O-])cc([N+](=O)[O-])c2)C1c1cccc([N+](=O)[O-])c1` (stereo not drawn) are 40 nM and 55 nM.
On the same counts, the results for `COCC1=C(C(=O)OC)C(c2cccc([N+](=O)[O-])c2)C(C(=O)OC)=C(C)N1` (stereo not drawn) are 350 nM and 115 nM.
In the case of `CCOC(=O)C1=C(C)NC(/C=C/c2ccc([N+](=O)[O-])cc2)=C(C(=O)OCC)C1c1cccc([N+](=O)[O-])c1` (stereo not drawn), the IC50 in experiment [1] came out at 2060 nM; in experiment [2] it was 1940 nM.
The matching figures for `COC(=O)C1=C(C)NC(C)=C(C(=O)OC/C=C/c2ccccc2)C1c1cccc([N+](=O)[O-])c1` (stereo not drawn) [PRANIDIPINE]: 37 nM and 37 nM.
On the same counts, the results for `CCOC(=O)C1=C(C)NC(C)=C(C(=O)OCCOC)C1c1cccc([N+](=O)[O-])c1` (stereo not drawn) are 82 nM and 16 nM.

For orientation: IC50 means the point on the concentration scale where inhibition reaches its midpoint.
